Measurements from ChEMBL document CHEMBL1135024, “Studies toward the discovery of the next generation of antidepressants. Part 2: incorporating a 5-HT(1A) antagonist component into a class of serotonin reuptake inhibitors” (Bioorg Med Chem Lett, 2002).

What was measured:
[1] = molecular target: Sodium-dependent serotonin transporter (Rattus norvegicus, UniProt P31652); assay: Affinity for RB Serotonin transporter was determined in vitro by incubating compound
Summary of the method: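 Radioligand binding to the 5-HT transporter with [³H]-paroxetine. Ki values are the mean of 2–3 experiments, each run in triplicate at six concentrations. 95% confidence limits were generally within 15% of the mean.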

[2] = molecular target: T1, 5-hydroxytryptamine receptor 1A (Homo sapiens) (UniProt P08908); assay: In vitro agonist activity at the 5-hydroxytryptamine 1A receptor; assay type: functional
T1 sequence (whole entry): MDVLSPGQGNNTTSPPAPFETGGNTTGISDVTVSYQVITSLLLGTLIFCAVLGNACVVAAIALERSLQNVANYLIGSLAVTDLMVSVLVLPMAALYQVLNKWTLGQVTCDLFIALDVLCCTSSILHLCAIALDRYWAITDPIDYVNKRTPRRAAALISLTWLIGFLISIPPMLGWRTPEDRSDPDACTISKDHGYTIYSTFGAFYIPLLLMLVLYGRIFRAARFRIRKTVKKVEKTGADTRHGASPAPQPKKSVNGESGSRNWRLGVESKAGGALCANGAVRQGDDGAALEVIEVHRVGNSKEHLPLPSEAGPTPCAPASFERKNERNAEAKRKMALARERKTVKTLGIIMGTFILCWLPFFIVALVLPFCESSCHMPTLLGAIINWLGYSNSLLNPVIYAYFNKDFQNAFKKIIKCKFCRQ

[3] = molecular target: T2, 5-hydroxytryptamine receptor 1A (Homo sapiens, UniProt P08908); assay: Antagonism of 5-hydroxytryptamine 1A receptor determined in vitro; assay type: functional
T2 sequence (P08908 whole entry): T1 sequence (whole entry)

[4] = molecular target: T3, Adrenergic receptor alpha-1 (Rattus norvegicus, UniProt P15823+P23944+P43140); assay: In vitro binding affinity towards Alpha-1 adrenergic receptor was determined by the displacement of [3H]prazosin; assay type: protein assay
T3 sequence (P15823 whole entry): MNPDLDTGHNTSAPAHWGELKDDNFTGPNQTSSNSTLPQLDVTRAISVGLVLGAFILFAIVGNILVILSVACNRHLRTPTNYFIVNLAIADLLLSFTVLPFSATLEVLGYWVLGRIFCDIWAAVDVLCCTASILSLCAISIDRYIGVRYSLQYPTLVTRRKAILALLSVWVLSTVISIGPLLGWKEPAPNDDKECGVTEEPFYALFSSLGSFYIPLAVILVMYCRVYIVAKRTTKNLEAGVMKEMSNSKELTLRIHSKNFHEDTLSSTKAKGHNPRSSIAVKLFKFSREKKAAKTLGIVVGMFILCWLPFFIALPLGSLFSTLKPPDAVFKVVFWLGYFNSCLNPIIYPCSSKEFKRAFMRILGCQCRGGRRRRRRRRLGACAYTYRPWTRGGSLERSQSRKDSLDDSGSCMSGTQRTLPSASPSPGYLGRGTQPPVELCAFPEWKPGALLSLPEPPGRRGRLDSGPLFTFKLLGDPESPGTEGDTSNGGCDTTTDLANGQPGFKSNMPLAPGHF
T3 sequence (P23944 whole entry): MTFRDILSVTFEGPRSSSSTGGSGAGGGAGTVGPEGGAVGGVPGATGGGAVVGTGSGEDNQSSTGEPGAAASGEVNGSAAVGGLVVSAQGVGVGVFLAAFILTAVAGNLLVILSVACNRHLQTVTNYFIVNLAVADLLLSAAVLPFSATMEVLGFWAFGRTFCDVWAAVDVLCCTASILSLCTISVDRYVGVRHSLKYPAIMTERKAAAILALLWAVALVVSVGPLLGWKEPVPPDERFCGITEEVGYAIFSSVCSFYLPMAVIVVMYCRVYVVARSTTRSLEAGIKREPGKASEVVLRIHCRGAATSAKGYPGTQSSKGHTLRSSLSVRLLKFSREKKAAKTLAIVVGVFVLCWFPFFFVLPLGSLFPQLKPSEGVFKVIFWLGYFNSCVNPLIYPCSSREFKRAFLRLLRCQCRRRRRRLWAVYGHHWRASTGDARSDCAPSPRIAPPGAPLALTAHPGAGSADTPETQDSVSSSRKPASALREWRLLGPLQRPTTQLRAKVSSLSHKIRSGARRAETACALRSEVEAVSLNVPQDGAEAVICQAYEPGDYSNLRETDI
T3 sequence (P43140 whole entry): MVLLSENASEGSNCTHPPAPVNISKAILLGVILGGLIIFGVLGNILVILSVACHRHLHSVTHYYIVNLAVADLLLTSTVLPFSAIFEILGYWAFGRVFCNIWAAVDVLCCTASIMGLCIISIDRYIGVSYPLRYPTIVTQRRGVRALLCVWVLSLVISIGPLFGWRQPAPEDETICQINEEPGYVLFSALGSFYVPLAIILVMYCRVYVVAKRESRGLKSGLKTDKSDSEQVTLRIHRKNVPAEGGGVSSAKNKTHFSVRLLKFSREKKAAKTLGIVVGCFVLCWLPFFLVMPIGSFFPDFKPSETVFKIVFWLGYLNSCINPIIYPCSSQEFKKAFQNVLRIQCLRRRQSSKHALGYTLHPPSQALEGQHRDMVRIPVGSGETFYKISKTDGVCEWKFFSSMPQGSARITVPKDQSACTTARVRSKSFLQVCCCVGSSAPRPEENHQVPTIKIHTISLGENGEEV
Summary of the method: (§1)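 Displacement binding: [³H]-prazosin for α1 and [³H]-8-OH-DPAT for human 5-HT1A. Ki values are the mean of 2–3 experiments at six concentrations, each in triplicate. 95% confidence limits were generally within 15% of the mean.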

[5] = molecular target: Sodium-dependent serotonin transporter (Homo sapiens, UniProt P31645); assay: Affinity for HC Serotonin transporter determined in vitro by incubating compound and [3H]5-HT with human carcinoma (Jar cells), previously treated with staurosporine; assay type: cell-based
Summary of the method: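 Read-out is specific [³H]-5-HT uptake into Jar human carcinoma cells pretreated with staurosporine to enhance transporter expression, after incubation with the test compound.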

[6] = molecular target: T2, 5-hydroxytryptamine receptor 1A; assay: Antagonism of 5-hydroxytryptamine 1A receptor was determined in vitro using a [35S]GTP-gamma-S,; assay type: functional
[7] = molecular target: T1, 5-hydroxytryptamine receptor 1A (Homo sapiens); assay: Agonist activity at the 5-hydroxytryptamine 1A receptor was determined in vitro using a [35S]GTP-gamma-S,; assay type: functional
[8] = molecular target: T2, 5-hydroxytryptamine receptor 1A; assay: In vitro binding affinity towards Human 5-hydroxytryptamine 1A receptor by the displacement of [3H]8-OH-DPAT; assay type: single protein; summary of the method: as §1
[9] = molecular target: T2, 5-hydroxytryptamine receptor 1A; assay: Antagonism at the 5-hydroxytryptamine 1A receptor in vitro; assay type: functional
[10] = molecular target: T2, 5-hydroxytryptamine receptor 1A; assay: Antagonism at the 5-hydroxytryptamine 1A receptor was determined in vitro using a [35S]GTP-gamma-S,; assay type: functional
[11] = molecular target: T1, 5-hydroxytryptamine receptor 1A (Homo sapiens); assay: Agonist activity at the 5-hydroxytryptamine 1A receptor determined in vitro using a [35S]GTP-gamma-S,; assay type: functional

Sequence of Sodium-dependent serotonin transporter (Rattus norvegicus, UniProt P31652) (P31652 whole entry): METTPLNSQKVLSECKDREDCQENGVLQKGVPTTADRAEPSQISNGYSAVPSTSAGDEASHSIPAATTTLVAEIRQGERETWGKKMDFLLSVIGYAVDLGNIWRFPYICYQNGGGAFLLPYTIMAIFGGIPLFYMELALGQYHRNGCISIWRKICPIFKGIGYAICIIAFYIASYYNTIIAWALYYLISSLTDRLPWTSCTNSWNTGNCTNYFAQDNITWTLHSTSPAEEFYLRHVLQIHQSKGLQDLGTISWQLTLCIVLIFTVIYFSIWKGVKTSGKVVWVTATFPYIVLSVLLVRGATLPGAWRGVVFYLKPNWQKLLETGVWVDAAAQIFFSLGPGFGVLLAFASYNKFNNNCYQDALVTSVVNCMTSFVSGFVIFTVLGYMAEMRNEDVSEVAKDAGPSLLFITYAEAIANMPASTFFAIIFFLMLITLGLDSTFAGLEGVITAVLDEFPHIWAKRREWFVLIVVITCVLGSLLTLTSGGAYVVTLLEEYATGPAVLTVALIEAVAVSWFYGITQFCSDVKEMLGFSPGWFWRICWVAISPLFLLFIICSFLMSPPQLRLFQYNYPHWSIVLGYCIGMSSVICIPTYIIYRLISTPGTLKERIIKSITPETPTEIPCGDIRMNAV
Sequence of Sodium-dependent serotonin transporter (Homo sapiens, UniProt P31645) (P31645 whole entry): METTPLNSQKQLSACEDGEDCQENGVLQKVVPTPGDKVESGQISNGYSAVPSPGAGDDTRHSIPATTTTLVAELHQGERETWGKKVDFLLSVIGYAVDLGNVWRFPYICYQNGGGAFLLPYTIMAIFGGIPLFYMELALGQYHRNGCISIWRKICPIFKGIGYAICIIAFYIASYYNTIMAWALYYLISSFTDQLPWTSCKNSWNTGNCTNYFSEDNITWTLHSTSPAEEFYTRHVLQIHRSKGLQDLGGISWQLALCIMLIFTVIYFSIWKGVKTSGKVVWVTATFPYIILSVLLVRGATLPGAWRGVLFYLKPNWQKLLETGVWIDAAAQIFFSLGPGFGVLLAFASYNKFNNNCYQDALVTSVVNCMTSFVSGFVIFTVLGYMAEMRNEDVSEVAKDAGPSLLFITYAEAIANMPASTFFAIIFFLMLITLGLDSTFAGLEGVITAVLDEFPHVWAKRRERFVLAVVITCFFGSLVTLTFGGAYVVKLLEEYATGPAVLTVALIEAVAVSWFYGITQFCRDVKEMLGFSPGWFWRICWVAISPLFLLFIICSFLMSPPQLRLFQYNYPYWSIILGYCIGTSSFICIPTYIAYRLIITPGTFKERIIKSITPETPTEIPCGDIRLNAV

SMILES | Ki [1] [nM] | Emax [2] | IC50 [3] [nM] | Ki [4] [nM] | Ki [5] [nM] | IC50 [6] [nM] | Emax [7] | Ki [8] [nM] | IC50 [9] [nM] | IC50 [10] [nM] | Emax [11]
Fc1ccc2[nH]cc(C3=CCN(CCOc4cccc5c4OCCO5)CC3)c2c1 | 1.17 | 0 | 1040 | 30 | 46.9 | 684 | 11 | – | – | – | –
Fc1ccc2c(C3CCN(CCOc4cccc5c4OCCO5)CC3)c[nH]c2c1 | 4.7 | 0 | 920 | 2.8 | 128 | 666 | 29.5 | 19.6 | – | – | –
C1=C(c2c[nH]c3ncccc23)CCN(CCOc2cccc3c2OCCO3)C1 | – | 0 | – | 33 | 276 | – | 30 | – | 969 | – | –
C1=C(c2c[nH]c3ncccc23)CCN(CCOc2cccc3ncccc23)C1 | – | 0 | 90 | 78 | 387 | – | 0 | – | – | 181 | –
C1=C(c2c[nH]c3ccccc23)CCN(CCOc2cccc3c2OCCO3)C1 | 0.17 | 0 | 115 | 4.7 | 45 | 222 | 21 | – | – | – | –
Fc1ccc2[nH]cc(CC3CCN(CCOc4cccc5c4OCCO5)CC3)c2c1 | 0.01 | – | – | – | – | – | – | – | – | – | –
Fc1ccc2c(C3=CCN(CCOc4cccc5c4OCCO5)CC3)c[nH]c2c1 | 0.15 | – | – | 4.1 | 19.8 | – | 53 | 83.6 | – | – | –
C1=C(c2c[nH]c3ccccc23)CCN(CCOc2cccc3ncccc23)C1 | 0.23 | 0 | 686 | 3.6 | 93.6 | 524 | 14 | 92.6 | – | – | –
C1=C(c2c[nH]c3ccccc23)CCN(CCOc2cccc3[nH]ccc23)C1 | 0.03 | 0 | 33 | 0.19 | 41.2 | – | – | 21.6 | – | 115 | 7.5
C1=C(c2c[nH]c3ncccc23)CCN(CCOc2cccc3[nH]ccc23)C1 | – | 0 | 12 | 0.9 | 175 | 38.9 | 7 | – | – | – | –
